According to ChEMBL document CHEMBL3390837, “Bridged tetrahydroisoquinolines as selective NADPH oxidase 2 (Nox2) inhibitors” (Medchemcomm, 2013):
The source made the active and inactive calls. The rule behind the calls is not given here.

Key:
NADPH oxidase 2 = target: T1, NADPH oxidase 2 (Homo sapiens, UniProt P04839); assay: Inhibition of full length human NOX2 transfected in COS 22 cells assessed as inhibition of Phorbol 12-myristate 13-acetate-stimulated ROS generation by chemiluminescence assay; format: cell-based; details: read-out: IC50
T1 sequence (P04839 whole entry): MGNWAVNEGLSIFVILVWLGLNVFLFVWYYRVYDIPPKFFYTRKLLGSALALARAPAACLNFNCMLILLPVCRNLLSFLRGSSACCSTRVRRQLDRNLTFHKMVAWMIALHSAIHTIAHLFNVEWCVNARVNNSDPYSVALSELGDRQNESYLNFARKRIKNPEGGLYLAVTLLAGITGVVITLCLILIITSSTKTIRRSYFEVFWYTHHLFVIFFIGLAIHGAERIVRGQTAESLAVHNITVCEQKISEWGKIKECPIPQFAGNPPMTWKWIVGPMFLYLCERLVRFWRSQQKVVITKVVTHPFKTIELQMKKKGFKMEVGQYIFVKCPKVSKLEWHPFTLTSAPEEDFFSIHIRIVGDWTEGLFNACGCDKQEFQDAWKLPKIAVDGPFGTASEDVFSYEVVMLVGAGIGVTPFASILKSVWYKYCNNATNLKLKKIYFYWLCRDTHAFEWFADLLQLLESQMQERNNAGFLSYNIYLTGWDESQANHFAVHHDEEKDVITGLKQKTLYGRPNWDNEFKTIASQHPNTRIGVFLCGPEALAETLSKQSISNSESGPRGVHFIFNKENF
Outline: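 COS-Nox2 (COS-7 stably expressing human p22phox, Nox2, p47phox, p67phox) plated in OPTIMEM at 2.5 x 10³ cells/well; 10 min at 37 °C in PBS with L-012, then stimulated with 5 µM PMA; luminescence followed over time; superoxide specificity checked with SOD 150 U/mL. IC50 by three-parameter non-linear fit, Hill slope 1, top/bottom fixed 100/0.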

NADPH oxidase 5 = target: T2, NADPH oxidase 5 (Homo sapiens, UniProt Q96PH1); assay: Inhibition of full length human NOX5 transfected in HEK cells assessed as inhibition of ionomycin-stimulated ROS generation by chemiluminescence assay; format: cell-based, HEK293
T2 sequence (Q96PH1 whole entry): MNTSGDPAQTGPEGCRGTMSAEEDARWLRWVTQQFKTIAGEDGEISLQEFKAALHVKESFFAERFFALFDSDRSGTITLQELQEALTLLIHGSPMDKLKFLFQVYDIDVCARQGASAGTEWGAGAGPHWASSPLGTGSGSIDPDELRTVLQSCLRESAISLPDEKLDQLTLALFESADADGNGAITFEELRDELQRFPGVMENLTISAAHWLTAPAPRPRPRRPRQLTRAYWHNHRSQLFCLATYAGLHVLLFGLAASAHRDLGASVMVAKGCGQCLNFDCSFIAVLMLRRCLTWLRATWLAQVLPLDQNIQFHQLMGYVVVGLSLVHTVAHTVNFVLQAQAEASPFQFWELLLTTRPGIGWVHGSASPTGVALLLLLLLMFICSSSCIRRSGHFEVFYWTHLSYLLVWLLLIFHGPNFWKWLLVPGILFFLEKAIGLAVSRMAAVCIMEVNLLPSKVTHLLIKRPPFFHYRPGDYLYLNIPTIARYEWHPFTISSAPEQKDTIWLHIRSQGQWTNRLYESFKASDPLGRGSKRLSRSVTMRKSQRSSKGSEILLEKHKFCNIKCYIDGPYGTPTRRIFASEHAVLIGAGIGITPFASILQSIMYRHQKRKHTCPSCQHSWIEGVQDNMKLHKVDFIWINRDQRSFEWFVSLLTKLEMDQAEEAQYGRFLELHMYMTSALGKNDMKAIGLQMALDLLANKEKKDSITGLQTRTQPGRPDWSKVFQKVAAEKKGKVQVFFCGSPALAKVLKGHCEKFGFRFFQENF
Outline: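 HEK-Nox5 cells at 5 × 10⁴ cells/well in OPTIMEM, 10 min at 37 °C in PBS with L-012, then stimulated with 1 µM PMA/0.1 µM ionomycin; luminescence over time; SOD 150 U/mL used to confirm superoxide specificity. IC50 by three-parameter fit, Hill slope 1, top/bottom fixed 100/0.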

[1] = target: Xanthine dehydrogenase/oxidase (Bos taurus, UniProt P80457); assay: Inhibition of bovine milk xanthine oxidase assessed as hypoxanthine-stimulated ROS generation by measuring H2O2 production at 25 to 50 uM by fluorescence assay; details: cattle
Sequence of Xanthine dehydrogenase/oxidase (P80457 whole entry): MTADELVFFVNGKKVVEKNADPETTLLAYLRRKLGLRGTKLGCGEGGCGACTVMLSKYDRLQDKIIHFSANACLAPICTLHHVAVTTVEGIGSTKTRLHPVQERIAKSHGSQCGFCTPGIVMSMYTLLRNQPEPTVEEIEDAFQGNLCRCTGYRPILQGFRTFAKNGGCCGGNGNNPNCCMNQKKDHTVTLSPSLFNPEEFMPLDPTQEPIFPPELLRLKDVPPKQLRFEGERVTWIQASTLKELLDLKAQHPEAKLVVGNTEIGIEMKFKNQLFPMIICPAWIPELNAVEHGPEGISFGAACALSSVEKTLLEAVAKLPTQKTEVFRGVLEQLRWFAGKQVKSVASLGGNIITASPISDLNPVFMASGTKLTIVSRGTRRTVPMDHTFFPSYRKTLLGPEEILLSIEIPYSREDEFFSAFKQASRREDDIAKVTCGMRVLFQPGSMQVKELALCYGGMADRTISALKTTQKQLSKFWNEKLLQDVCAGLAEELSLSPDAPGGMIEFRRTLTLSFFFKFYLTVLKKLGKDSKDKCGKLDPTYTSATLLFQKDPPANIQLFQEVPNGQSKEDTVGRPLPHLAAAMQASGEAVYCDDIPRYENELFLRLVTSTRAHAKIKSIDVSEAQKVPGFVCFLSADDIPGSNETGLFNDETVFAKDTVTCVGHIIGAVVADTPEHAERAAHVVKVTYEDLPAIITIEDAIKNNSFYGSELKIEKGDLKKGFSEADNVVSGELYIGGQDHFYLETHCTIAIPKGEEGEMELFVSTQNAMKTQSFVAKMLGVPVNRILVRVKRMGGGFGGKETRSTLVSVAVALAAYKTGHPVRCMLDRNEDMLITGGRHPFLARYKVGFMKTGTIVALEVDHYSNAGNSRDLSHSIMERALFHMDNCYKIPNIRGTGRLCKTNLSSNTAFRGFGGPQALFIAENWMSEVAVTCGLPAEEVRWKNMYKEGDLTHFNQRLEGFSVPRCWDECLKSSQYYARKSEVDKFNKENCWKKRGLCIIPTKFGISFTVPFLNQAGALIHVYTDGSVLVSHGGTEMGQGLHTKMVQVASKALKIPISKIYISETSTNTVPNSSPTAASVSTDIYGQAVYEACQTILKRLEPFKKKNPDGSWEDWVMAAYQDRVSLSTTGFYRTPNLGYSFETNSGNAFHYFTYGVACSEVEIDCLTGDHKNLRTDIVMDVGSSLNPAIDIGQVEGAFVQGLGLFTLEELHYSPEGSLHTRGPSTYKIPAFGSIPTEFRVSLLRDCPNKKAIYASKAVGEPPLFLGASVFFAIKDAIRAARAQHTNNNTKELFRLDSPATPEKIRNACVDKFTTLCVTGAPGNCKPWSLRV

[2] = target: T3, NADPH oxidase 2 (Homo sapiens) (UniProt P04839); assay: Inhibition of full length human NOX2 transfected in COS 22 cells assessed as inhibition of lithium dodecyl sulphate-stimulated ROS generation at 6.3 uM preincubated for 15 mins followed by lithium dodecyl sulphate challenge by cell-free assay in presence of NADPH
T3 sequence (whole entry): T1 sequence (P04839 whole entry)
Outline: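 COS-Nox2 lysate (freeze/thaw ×5, needle passage, 1000 × g spin, kept near 0 °C) at 5 × 10⁵ cell equivalents/well in 65 mM sodium phosphate pH 7.0 with 1 mM EGTA, 10 µM FAD, 1 mM MgCl₂, 2 mM NaN₃, 0.2 mM cytochrome c; superoxide from initial 10-min linear rate of SOD-inhibitable cytochrome c reduction at 550 nm (21.1 mM⁻¹ cm⁻¹).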

NADPH oxidase 4 = target: T4, NADPH oxidase 4 (Homo sapiens, UniProt Q9NPH5); assay: Inhibition of full length human NOX4 transfected in COS 22 cells assessed as inhibition of ROS generation by measuring H2O2 production by fluorescence assay; details: read-out: IC50
T4 sequence (Q9NPH5 whole entry): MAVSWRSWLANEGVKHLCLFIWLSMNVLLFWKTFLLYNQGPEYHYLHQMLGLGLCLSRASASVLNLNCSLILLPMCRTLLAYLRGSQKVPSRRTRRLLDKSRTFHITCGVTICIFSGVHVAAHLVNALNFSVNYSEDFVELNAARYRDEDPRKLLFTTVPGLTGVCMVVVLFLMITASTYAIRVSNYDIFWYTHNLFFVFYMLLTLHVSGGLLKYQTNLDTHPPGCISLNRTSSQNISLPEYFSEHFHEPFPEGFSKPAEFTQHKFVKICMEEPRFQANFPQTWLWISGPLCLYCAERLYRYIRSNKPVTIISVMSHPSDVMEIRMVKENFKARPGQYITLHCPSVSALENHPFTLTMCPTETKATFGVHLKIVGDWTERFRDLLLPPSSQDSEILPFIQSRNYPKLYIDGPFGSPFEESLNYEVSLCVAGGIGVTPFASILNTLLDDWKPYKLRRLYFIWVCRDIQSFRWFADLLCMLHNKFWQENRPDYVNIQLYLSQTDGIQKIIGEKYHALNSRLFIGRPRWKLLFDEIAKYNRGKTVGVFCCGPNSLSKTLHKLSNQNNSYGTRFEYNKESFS

IC50 (NADPH oxidase 2): 46 µM
IC50 (NADPH oxidase 5): 20 µM
inhibition (INH) [1]: Not Active
inhibition [2]: Active
IC50 (NADPH oxidase 4): > 100 µM
Compound: C=C(C)C[C@@H]1N[C@H]2CC(C)(C)[C@@H]1c1c(Br)cccc12 (racemic)
